Experimental data published in article PMC11673187 (JACS Au, 2024).
One block for each substance: values may come before it.

Assays:
[1] = system: Nbs bearing click handles (Nb6EPEG4DBCO and NbALFAbiotinN3); experiment: Assessment of click chemistry; settings: Gly vs Ahx linker; azide vs alkyne pairing; S4A-C
Summary of the method: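 Click cross-linking run at room temperature in TBS with 10 µM of each nanobody bearing a click handle (DBCO or azide), with or without equimolar dimeric template peptide. Quenched with 500 µM GGG-Lys(azide) peptide, then denatured in Laemmli buffer with 100 mM DTT at 95 °C. Products resolved on 15% polyacrylamide gels and stained. High-MW cross-linked band quantified by densitometry, normalized to a control quenched at T = 0.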

PTHR1 [2] = target: T1, PTHR1 (Homo sapiens, UniProt Q03431); experiment: PTHR1-mediated signaling via Gαs/cAMP; type: cell-based; settings: DPahx 300 nM with various concentrations of Nb-PTH conjugates; Figure 3D, S8
T1 sequence (Q03431 27-593): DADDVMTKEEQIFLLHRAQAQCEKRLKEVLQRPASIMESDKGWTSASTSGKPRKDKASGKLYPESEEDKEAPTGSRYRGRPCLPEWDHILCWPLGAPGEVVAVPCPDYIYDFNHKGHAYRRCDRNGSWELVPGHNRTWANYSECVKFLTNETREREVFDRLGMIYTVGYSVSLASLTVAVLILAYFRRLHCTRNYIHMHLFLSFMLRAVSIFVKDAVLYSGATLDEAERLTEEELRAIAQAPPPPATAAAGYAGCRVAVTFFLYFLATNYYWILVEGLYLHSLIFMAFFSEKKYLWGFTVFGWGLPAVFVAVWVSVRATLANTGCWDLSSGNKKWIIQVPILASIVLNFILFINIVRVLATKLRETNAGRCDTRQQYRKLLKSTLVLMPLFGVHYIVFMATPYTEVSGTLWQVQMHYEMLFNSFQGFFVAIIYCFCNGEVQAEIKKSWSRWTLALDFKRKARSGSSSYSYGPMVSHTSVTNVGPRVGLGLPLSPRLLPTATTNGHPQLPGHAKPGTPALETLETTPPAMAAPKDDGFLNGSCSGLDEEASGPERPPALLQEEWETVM
Summary of the method: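 HEK293 cells stably expressing PTHR1 and a cAMP luminescence reporter, grown in DMEM with 10% FBS and Pen-Strep, mycoplasma-free. Varying concentrations of the complementary azide and DBCO nanobody–PTH fragment conjugates added with or without 300 nM dimeric peptide. Luminescence normalized to the maximum for the conjugate pair alone; technical replicates in a representative experiment.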

PTHR1 [3] = target: T1, PTHR1; settings: fragments of PTH1–34; cited from earlier work
[4] = metal-free, absence of proximity enforcing conditions; cited from earlier work

Substance: CQADQEAKELARQISGSRLEEELRRRLTE [DPgly]
cross-linking kinetics [1]: no major differences observed

DP-potentiated activation of PTHR1 (PTHR1 [2]): DP-potentiated activation of PTHR1
Substance: CQADQEAKELARQISZSRLEEELRRRLTE [DPahx]
cross-linking kinetics [1]: no major differences observed

Substance: PTH12–34: fragment of PTHR1 agonist peptide PTH1–34 (GKHLNSMERVEWLRKKLQDVHNF; Parathyroid hormone; UniProt P01270 43-65, looked up, fragment)
activity of PTHR1 agonist fragments (PTHR1 [3]): weakly active or inactive

Substance: dibenzylcyclooctyne [DBCO]
DBCO-azide cycloaddition rate [4]: ~1 M^–1S^1–
